Results of several laboratories.
Lines come from different studies, so protocols differ.
Target: Wee1-like protein kinase (WEE1, Homo sapiens, UniProt P30291)

| Compound | read-out | action | technique | tested at | measurement | value |
| --- | --- | --- | --- | --- | --- | --- |
| CC(C)(C)c1cc(C=C(C#N)C#N)cc(Br)c1O | enzyme activity | inhibitor |  | 0.5 µM | remaining activity | 90.9% |
| Cn1cc(-c2cc(F)cc(N3CCn4c(cc5c4CCCC5)C3=O)c2CO)cc(Nc2ccc(N3CCN(C4COC4)CC3)cn2)c1=O | enzyme activity | inhibitor |  | 0.1 µM | inhibition | 3% |
| Cc1nn(C)cc1-c1nc2c(N3CCN(Cc4ccc(Cl)cc4)CC3)c(Cl)cnc2[nH]1 | binding |  | competition with immobilised ligand | 1 µM | remaining binding | 96% |
| COc1cc(Nc2ncc(F)c(Nc3ccc4c(n3)NC(=O)C(C)(C)O4)n2)cc(OC)c1OC | binding |  |  | 10 µM | inhibition | 81% |
| COc1ncccc1-c1cnn2ccc(N3CCN(C(=O)OC(C)C)CC3)nc12 | binding |  | competition with immobilised ligand | 1 µM | remaining binding | 82% |
| O=c1[nH]c2ccccc2n1C1CCN(Cc2ccc(-c3[nH]c4cc5ncnc5cc4nc3-c3ccccc3)cc2)CC1 | cell-free assay |  |  | 0.5 µM | remaining signal | 93.9% |
| Nc1ncc(-c2nc(N3CCOCC3)nc(N3CCOCC3)n2)c(C(F)F)n1 | binding |  | competition with immobilised ligand | 10 µM | remaining binding | 100% |
| Cn1cc(-c2cccc(N3CCc4c(sc5c4CC(C)(C)C5)C3=O)c2CO)cc(Nc2ccncn2)c1=O | enzyme activity | inhibitor |  | 1 µM | inhibition | -4% |
| Cn1cncc1[C@@](O)(COc1ccc(C#N)cc1-c1ccc(OC(F)(F)F)cc1)c1ccc(C#N)cc1 | cell-free assay |  | competition with immobilised ligand | 1 µM | remaining binding | 100% |
